Measurements gathered from unrelated publications.
Each line is one published result; the experiments were not run side by side.
Target: Tyrosine-protein kinase Fes/Fps (FES, Homo sapiens, UniProt P07332)

N[C@H]1CCN(c2nccc(-c3cnn4ncccc34)n2)C1
remaining binding (binding; 1 µM): 100%

C[C@@H](c1ccc(-n2cnc3c(N)ncnc32)cc1)N1CCc2nn(C)c(Cc3ccccc3)c2C1=O
remaining binding (binding, competition with immobilised ligand; 0.1 µM): 89%

COc1ncc2cc3ccccc3nc2c1C#N
remaining binding (cell-free assay, competition with immobilised ligand; 5 µM): 100%

COCCOc1nc(-c2ccc(Cl)nc2)nc2c1CN(C(=O)c1ncn3ccccc13)CC2
remaining binding (cell-free assay, competition with immobilised ligand; 0.1 µM): 100%

CN(CCCC(F)(F)F)c1nccc(-c2cnn3ncccc23)n1
remaining binding (binding; 1 µM): 95%

CNC(=O)Nc1ccc2c(c1)[C@@]1(CC2)OC(=O)N(CC(=O)N(Cc2ccc(F)cc2)[C@@H](C)C(F)(F)F)C1=O
remaining binding (cell-free assay, competition with immobilised ligand; 1 µM): 85%

c1cnn2ncc(-c3ccnc(N4CCC45COC5)n3)c2c1
remaining binding (binding; 1 µM): 95%

c1cncc(-c2cccc(Nc3nccc(NC4CCCCC4)n3)c2)c1
remaining binding (binding, competition with immobilised ligand; 10 µM): 80%

CN(c1nccc(-c2cnn3ncccc23)n1)C1CC1
remaining binding (binding; 1 µM): 100%

CCS(=O)(=O)c1cc2cc(C[C@@](O)(CC(C)(C)c3ccc(F)cc3C(N)=O)C(F)(F)F)[nH]c2cn1
remaining binding (cell-free assay, competition with immobilised ligand; 1 µM): 100%

O=C(NCC1CCOCC1)c1n[nH]cc1NC(=O)c1c(F)cccc1F
remaining binding (binding, competition with immobilised ligand; 1 µM): 100%

C[C@H]1CCN(c2nccc(-c3cnn4ncccc34)n2)C1
remaining binding (binding; 1 µM): 100%

COc1cnc(Nc2cccc(S(N)(=O)=O)c2)nc1N1CCN(c2ccccc2)C(=O)C1
remaining binding (binding, competition with immobilised ligand; 1 µM): 100%

CN(C)C(=O)Cn1cc(-c2nc([C@@](C)(c3ccc(-c4cnc(N)nc4)cc3)C3CC3)no2)cn1
remaining binding (cell-free assay, competition with immobilised ligand; 1 µM): 100%

CN(C)c1nccc(-c2cnn3ncccc23)n1
remaining binding (binding; 1 µM): 100%

O=C(NCCCN1CCOCC1)c1ccc(Nc2ncc(Cl)c(-c3ccc(Cl)s3)n2)cc1
remaining binding (binding, competition with immobilised ligand; 1 µM): 62%

Cc1c[nH]c2nccc(Oc3c(F)cc(Nc4cc(Cl)nc(N)n4)cc3F)c12
remaining binding (cell-free assay, competition with immobilised ligand; 0.1 µM): 100%

Cc1cnc(Nc2ccc(C(=O)N3CCC(N4CCCC4)CC3)cc2)nc1-c1cc2ccccc2s1
remaining binding (binding, competition with immobilised ligand; 1 µM): 52%

O=C(O)[C@H]1[C@H](Cn2nnc3ccccc3c2=O)CC[C@@H]1C(=O)c1ccc(OCCC2CCOCC2)cc1
remaining binding (cell-free assay, competition with immobilised ligand; 1 µM): 100%

O=C(c1ccc(Nc2ncc(Cl)c(-c3cc4ccccc4s3)n2)cc1)N1CCC(N2CCCC2)CC1
remaining binding (binding, competition with immobilised ligand; 1 µM): 74%

COc1ccnn2ncc(-c3ccnc(N(C)C)n3)c12
remaining binding (binding; 1 µM): 75%

CC(C)(O)c1cncc(-c2nc3ccc(F)cc3n2C2CC2)c1
remaining binding (cell-free assay, competition with immobilised ligand; 1 µM): 100%
